Assay results of several laboratories.
Each line is one published result; the experiments were not run side by side.
ALK C1156Y: ALK tyrosine kinase receptor (ALK, Homo sapiens, UniProt Q9UM73, C1156Y)
ALK: ALK tyrosine kinase receptor (ALK, Homo sapiens, UniProt Q9UM73)
ALK L1196M: ALK tyrosine kinase receptor (ALK, Homo sapiens, UniProt Q9UM73, L1196M)

SMILES | target | test | conditions | remaining binding
O=C(Nc1c[nH]nc1C(=O)NC1CCNCC1)c1cc(F)cc(F)c1 | ALK C1156Y | binding, competition with immobilised ligand | 1 µM | 100%
CN(C)c1nccc(-c2cnn3ncccc23)n1 | ALK | binding | 1 µM | 100%
O=C(NCC1CCOCC1)c1n[nH]cc1NC(=O)c1c(F)cccc1F | ALK L1196M | binding, competition with immobilised ligand | 1 µM | 100%
O=C(c1ccc(Nc2nccc(-c3cc4ccccc4s3)n2)cc1)N1CCC(N2CCCC2)CC1 | ALK | binding, competition with immobilised ligand | 1 µM | 84%
COc1ccc2c(c1)O[C@H](c1ccc(OC)c(OC)c1)C[C@@H]2NC(=O)C1(c2ccc3c(c2)OC(F)(F)O3)CC1 | ALK | cell-free assay, competition with immobilised ligand | 1 µM | 100%
C[C@@H](c1ccc(-n2cnc3c(N)ncnc32)cc1)N1CCc2nn(C)c(Cc3ccccc3)c2C1=O | ALK | binding, competition with immobilised ligand | 0.1 µM | 76%
CN(c1nccc(-c2cnn3ncccc23)n1)C1CC1 | ALK L1196M | binding | 1 µM | 100%
O=C(NC[C@@H]1[C@H]2CN(C(=O)OCc3cc(C(F)(F)F)cc(C(F)(F)F)c3)C[C@@H]12)c1ccc2[nH]nnc2c1 | ALK | cell-free assay, competition with immobilised ligand | 1 µM | 79%
FC(F)(F)Oc1cccc(-c2cnc3ccc(-c4ccncc4)nn23)c1 | ALK | cell-free assay, competition with immobilised ligand | 5 µM | 100%
CC1CCCN1c1nccc(-c2cnn3ncccc23)n1 (stereo not drawn) | ALK L1196M | binding | 1 µM | 85%
O=C(c1ccc(Nc2ncc(Cl)c(-c3ccc(Cl)s3)n2)cc1)N1CCC(N2CCCC2)CC1 | ALK L1196M | binding, competition with immobilised ligand | 1 µM | 67%
CCOC(=O)c1cc2cc(-c3cc(C(=O)NCc4ccc(C(=O)O)cc4)nn3C)ccc2[nH]1 | ALK L1196M | cell-free assay, competition with immobilised ligand | 0.1 µM | 98%
Cc1cnc(Nc2ccc(C(=O)N3CCC(N4CCCC4)CC3)cc2)nc1-c1cc2ccccc2s1 | ALK L1196M | binding, competition with immobilised ligand | 1 µM | 82%
CN1CCN(c2ccc(Nc3nccc(-c4ccccc4)n3)cc2C(F)(F)F)CC1 | ALK C1156Y | binding | 10 µM | 60%
N[C@@H]1CCN(c2nccc(-c3cnn4ncccc34)n2)C1 | ALK L1196M | binding | 1 µM | 100%
COc1cnc(Nc2cccc(S(N)(=O)=O)c2)nc1N1CCN(c2ccccc2)CC1 | ALK | binding, competition with immobilised ligand | 1 µM | 78%
Nc1ncc2c(n1)-c1c([nH]c3ccc(C#CC4CC4)cc13)CCCC2 | ALK C1156Y | binding, competition with immobilised ligand | 1 µM | 84%
C[C@@H]1CN(c2cc(-c3nn(C)c4ccc(OC5(C)CC5)cc34)ncn2)C[C@H](C)O1 | ALK L1196M | cell-free assay, competition with immobilised ligand | 1 µM | 98%
COc1ccnn2ncc(-c3ccnc(N(C)C)n3)c12 | ALK | binding | 1 µM | 96%
N#Cc1ccccc1CSc1nnc2c(n1)[nH]c1ccccc12 | ALK | binding, competition with immobilised ligand | 10 µM | 72%

SMILES | target | test | conditions | remaining binding
CN1CCN(c2ccc(Nc3nccc(-c4cccc([N+](=O)[O-])c4)n3)cc2C(F)(F)F)CC1 | ALK L1196M | binding | 10 µM | 76%
C[C@H](c1ccc(F)cc1)N(Cc1cccc(C(=O)O)c1)C(=O)c1cnc2ccccc2c1 | ALK | cell-free assay, competition with immobilised ligand | 1 µM | 94%
O=C(c1ccc(Nc2ncc(Cl)c(-c3cc4ccccc4s3)n2)cc1)N1CCC(N2CCCC2)CC1 | ALK L1196M | binding, competition with immobilised ligand | 1 µM | 100%
COc1ncc2cc3ccccc3nc2c1C#N | ALK C1156Y | cell-free assay, competition with immobilised ligand | 5 µM | 96%
CCN1CCN(Cc2ccc(C(=O)Nc3ccc(C)c(Oc4ccc5c(c4)CC(=O)N5)c3)cc2C(F)(F)F)CC1 | ALK | binding, competition with immobilised ligand | 1 µM | 100%
C=CC(=O)N1CCC(C(=O)NCC(=O)N2CCN(c3nc(-c4cnc(N)nc4C(F)F)nc(N4CCOCC4)n3)CC2)CC1 | ALK C1156Y | binding, competition with immobilised ligand | 1 µM | 91%
CNC(=O)[C@@H]1CC[C@@H](n2c(-c3ccc4cnccc4c3)nc3ccc(C(=O)NCc4cccc(C(N)=O)c4)cc32)C1 | ALK | binding, competition with immobilised ligand | 1 µM | 100%
O=C(NCCCN1CCOCC1)c1ccc(Nc2ncc(Cl)c(-c3ccc(Cl)s3)n2)cc1 | ALK | binding, competition with immobilised ligand | 1 µM | 67%
c1cncc(-c2cccc(Nc3nccc(NC4CCCCC4)n3)c2)c1 | ALK L1196M | binding, competition with immobilised ligand | 10 µM | 57%
C[C@@H]1CN(c2ccc3ncc(-c4ccc5[nH]nc(C6CC6)c5c4)n3n2)C[C@H](C)O1 | ALK | binding, competition with immobilised ligand | 50 nM | 64%
CC(C)(C)c1ccc(-c2nc(CBr)nn2-c2cccc(O)c2)cc1 | ALK | cell-free assay, competition with immobilised ligand | 10 µM | 78%
CO[C@@H](C)c1c(Nc2ccc([C@H](N(C)C(=O)C3CCS(=O)(=O)CC3)C(F)(F)F)cc2)cnc2cc(Cl)nn12 | ALK C1156Y | cell-free assay, competition with immobilised ligand | 1 µM | 89%
O=C(NCCCN1CCOCC1)c1ccc(Nc2nccc(-c3cc4ccccc4s3)n2)cc1 | ALK | binding, competition with immobilised ligand | 1 µM | 100%
C[C@H]1CCN(c2nccc(-c3cnn4ncccc34)n2)C1 | ALK C1156Y | binding | 1 µM | 99%
O=S(=O)(NC1CCC(c2cc(F)ccc2F)(S(=O)(=O)c2ccc(Cl)cc2)CC1)C(F)(F)F (stereo not drawn) | ALK L1196M | cell-free assay, competition with immobilised ligand | 1 µM | 94%
Cc1cnn2ncc(-c3ccnc(N(C)C)n3)c2c1 | ALK C1156Y | binding | 1 µM | 100%
COc1cnc(Nc2cccc(S(N)(=O)=O)c2)nc1N1CCN(c2ccccc2)C(=O)C1 | ALK C1156Y | binding, competition with immobilised ligand | 1 µM | 96%
C[C@@H]1CN(c2cc(-c3n[nH]c4ccc(OC5(C)CC5)cc34)ncn2)C[C@H](C)O1 | ALK | cell-free assay, competition with immobilised ligand | 0.1 µM | 65%
F[C@@H]1CCN(c2nccc(-c3cnn4ncccc34)n2)C1 | ALK C1156Y | binding | 1 µM | 100%
